The values that follow come from ChEMBL document CHEMBL1759937, “Pyridinesulfonylureas and pyridinesulfonamides as selective bombesin receptor subtype-3 (BRS-3) agonists” (Bioorg Med Chem Lett, 2011).

Structures are written as SMILES.

The target in assay [1] is T1, Bombesin receptor subtype-3 (Mus musculus) (UniProt O54798).
T1 sequence (whole entry): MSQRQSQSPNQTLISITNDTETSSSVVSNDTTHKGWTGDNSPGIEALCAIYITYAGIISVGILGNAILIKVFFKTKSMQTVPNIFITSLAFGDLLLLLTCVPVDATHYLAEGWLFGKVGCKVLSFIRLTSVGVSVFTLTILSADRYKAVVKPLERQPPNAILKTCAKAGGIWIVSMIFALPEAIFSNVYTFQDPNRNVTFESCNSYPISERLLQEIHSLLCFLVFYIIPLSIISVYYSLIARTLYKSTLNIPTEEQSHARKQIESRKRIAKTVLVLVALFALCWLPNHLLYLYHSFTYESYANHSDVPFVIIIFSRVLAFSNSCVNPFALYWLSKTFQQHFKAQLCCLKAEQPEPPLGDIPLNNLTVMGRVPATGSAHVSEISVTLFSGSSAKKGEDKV
Put plainly: Agonist activity at mouse BRS3 by functional assay relative to control. The gist of the method:
(§1)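 HEK293AEQ cells expressing mouse BRS-3; bioluminescence read against log molar compound concentration. EC50 taken as the inflection point of the sigmoidal curve and normalized to the EC50 of an internal standard. Values under 2 µM with standard errors are means of at least three experiments; duplicate data are reported individually.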

The target of assay [2] is T2, Bombesin receptor subtype-3 (Mus musculus, UniProt O54798).
T2 sequence (O54798 whole entry): T1 sequence (whole entry)
Put plainly: Agonist activity at mouse BRS3 by functional assay. In outline:
as §1

Assay [3] deals with T3, Bombesin receptor subtype-3 (Homo sapiens, UniProt P32247).
T3 sequence (P32247 whole entry): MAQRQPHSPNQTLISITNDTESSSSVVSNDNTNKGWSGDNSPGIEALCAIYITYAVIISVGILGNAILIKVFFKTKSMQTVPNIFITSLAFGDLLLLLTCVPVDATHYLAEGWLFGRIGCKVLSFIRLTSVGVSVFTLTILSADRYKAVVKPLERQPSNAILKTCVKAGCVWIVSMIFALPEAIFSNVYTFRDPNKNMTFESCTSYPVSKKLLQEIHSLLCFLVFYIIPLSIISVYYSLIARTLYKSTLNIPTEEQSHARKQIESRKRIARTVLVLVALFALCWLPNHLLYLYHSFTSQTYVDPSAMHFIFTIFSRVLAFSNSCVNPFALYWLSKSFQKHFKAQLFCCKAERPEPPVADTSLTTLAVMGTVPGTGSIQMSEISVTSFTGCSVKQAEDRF
Description: Binding affinity to human BRS3.

Assay [4] addresses T3, Bombesin receptor subtype-3. Put plainly: Agonist activity at human BRS3 by functional assay.

`CC(C)(C)NC(=O)NS(=O)(=O)c1cnccc1N[C@H]1CN2CCC1CC2` showed an Activity in assay [1] of 0%. For the same compound, the EC50 in assay [2] and in assay [4] was > 10 µM each time. The half-inhibitory concentration (IC50) in assay [3] was > 10 µM.
As for `CC(C)(C)NC(=N)NS(=O)(=O)c1cnccc1N[C@@H]1C[C@H]2CC[C@@H]1C2` (racemic), the Activity in assay [1] was 13%. The half-maximal effective concentration (EC50) was 7 µM in assay [2] and > 10 µM in assay [4]. In assay [3], this compound gave an IC50 of 9.7 µM.
Taken in the same sequence, the figures for `CCC(C)(C)NC(=O)NS(=O)(=O)c1cnccc1N[C@@H]1C[C@H]2CC[C@@H]1C2` (racemic) were 108%, 0.013 µM, 0.051 µM and 0.075 µM.
In the case of `CC(C)(C)NC(=O)NS(=O)(=O)c1cnccc1N[C@@H]1C[C@H]2CC[C@@H]1C2` (racemic) [listing 1 of 2 here], the EC50 in assay [2] came out at 0.028 µM; in assay [4], 0.081 µM. This compound showed an IC50 in assay [3] of 0.1 µM.
As to `CC(C)NC(=O)NS(=O)(=O)c1cnccc1N[C@H]1C[C@H]2CC[C@@H]1C2` (racemic), the Activity in assay [1] was 86%. For the same compound, the results for the concentration giving a half-maximal response (EC50) in assay [2] and in assay [4] were 0.098 µM and 0.94 µM, respectively. Also, the IC50 in assay [3] was 0.82 µM.
`CC(C)(C)NC(=O)NS(=O)(=O)c1cnccc1O[C@@H]1C[C@H]2CC[C@@H]1C2` (racemic): the Activity in assay [1] came out at 92%. For the same compound, the EC50 came to 0.32 µM in assay [2] and 1.2 µM in assay [4]. The compound further returned an IC50 in assay [3] of 0.99 µM.
For `CC(C)(C)NC(=O)NS(=O)(=O)c1cnccc1N[C@H]1C[C@H]2CC[C@]1(C)C2(C)C` the same measures were 82%, 0.033 µM, 0.45 µM and 0.3 µM.
Taken in the same sequence, the figures for `CC(C)(C)c1csc(NS(=O)(=O)c2cnccc2N[C@@H]2C[C@H]3CC[C@@H]2C3)n1` (racemic) were 81%, 0.2 µM, 2.1 µM and 2.5 µM.
Taken in the same sequence, the figures for `CC(C)(C)CC(=O)NS(=O)(=O)c1cnccc1N[C@@H]1C[C@H]2CC[C@@H]1C2` (racemic) were 61%, 4.9 µM, 8.3 µM and > 10 µM.
With `O=S(=O)(Nc1nc(C2CCC2)n[nH]1)c1cnccc1NC1CC2CCC1C2` (single isomer, unassigned) [listing 1 of 2 here], the EC50 in assay [2] came out at 0.19 µM; in assay [4], 1.7 µM. For the same compound, the IC50 in assay [3] amounted to 0.31 µM.
For the compound `CC(C)(C)NC(=O)NS(=O)(=O)c1cnccc1NC1CCCCC1`, the Activity in assay [1] turned out to be 90%. Moreover, the values for the EC50 in assay [2] and in assay [4] were 0.26 µM and 0.45 µM, respectively. In assay [3], this compound returned an IC50 of 0.4 µM.
For `CC(C)(C)NC(=O)NS(=O)(=O)c1cnccc1O[C@@H]1C[C@@H]2CC[C@H]1C2` the same measures were 77%, 0.32 µM, 1.6 µM and 0.88 µM.
Taken in the same sequence, the figures for `CC(C)(C)NC(=O)NS(=O)(=O)c1cnccc1NCc1ccccc1` were 20%, 6.9 µM, 7.5 µM and > 10 µM.
For `O=C(NC12CC3CC(CC(C3)C1)C2)NS(=O)(=O)c1cnccc1N[C@@H]1C[C@H]2CC[C@@H]1C2` (mixture of isomers) the same measures were 55%, 0.039 µM, 0.22 µM and 0.31 µM.
Take `CC(C)(C)NC(=O)NS(=O)(=O)c1cnccc1N[C@@H]1C[C@H]2CC[C@@H]1C2` [listing 1 of 2 here]: in assay [1], the Activity was 100%.
In the case of `CC(C)(C)NC(=O)NS(=O)(=O)c1cnccc1NC1CCc2ccccc21` (racemic), the Activity in assay [1] is 63%. Also, the EC50 in assay [2] was 1.3 µM; in assay [4], 6.8 µM. In addition, in assay [3], the IC50 amounted to 3.8 µM.
For the compound `CC(C)(C)CC(C)(C)NC(=O)NS(=O)(=O)c1cnccc1N[C@@H]1C[C@H]2CC[C@@H]1C2` (racemic), the Activity in assay [1] worked out at 102%. In addition, the figures for the EC50 in assay [2] and in assay [4] were 0.1 µM and 0.35 µM, respectively. The compound further showed an IC50 in assay [3] of 0.53 µM.
In assay [1], `CC(C)(C)NC(=O)NS(=O)(=O)c1ccccc1N[C@@H]1C[C@H]2CC[C@@H]1C2` (racemic) gave an Activity of 91%. Also, the EC50 in assay [2] stood at 0.34 µM; in assay [4] it was 6.4 µM. The same compound returned an IC50 in assay [3] of 6.2 µM.
In assay [1], `O=S(=O)(Nc1nc(C2CCC2)n[nH]1)c1cnccc1N[C@@H]1C[C@H]2CC[C@@H]1C2` (racemic) came in with an Activity of 84%.
In the case of `CC(C)c1n[nH]c(NS(=O)(=O)c2cnccc2N[C@@H]2C[C@H]3CC[C@@H]2C3)n1` (racemic), the Activity in assay [1] stood at 72%. Further, the EC50 in assay [2] worked out at 0.41 µM; in assay [4], 4 µM. The compound also registered an IC50 in assay [3] of 0.77 µM.
Taken in the same sequence, the figures for `CN(C(=O)NC(C)(C)C)S(=O)(=O)c1cnccc1N[C@@H]1C[C@H]2CC[C@@H]1C2` (racemic) were 49%, 6.5 µM, 8.3 µM and 6.7 µM.
With `O=S(=O)(Nc1nc(C2CCC2)n[nH]1)c1cnccc1NC1CC2CCC1C2` (single isomer, unassigned; faster eluting) [listing 1 of 2 here], in assay [1], the Activity stood at 87%.
In the case of `CC(C)(C)c1cccc(NS(=O)(=O)c2cnccc2N[C@@H]2C[C@H]3CC[C@@H]2C3)c1` (racemic), the Activity in assay [1] was determined as 102%. Further, the EC50 in assay [2] was found to be 0.16 µM; in assay [4] it was 2.6 µM. Also, the IC50 in assay [3] came to 0.52 µM.
For `CC(C)(C)NC(=O)NS(=O)(=O)c1cnccc1N[C@H]1C[C@@H]2CC[C@H]1C2` the same measures were 93%, 0.11 µM, 0.72 µM and 0.63 µM.
Taken in the same sequence, the figures for `CC(C)(C)NC(=O)NS(=O)(=O)c1cnccc1NC(C)(C)c1ccccc1` were 43%, 4.3 µM, 8.1 µM and 3 µM.
Taken in the same sequence, the figures for `CC(C)(C)OC(=O)NS(=O)(=O)c1cnccc1N[C@@H]1C[C@H]2CC[C@@H]1C2` (racemic) were 89%, 0.59 µM, 8.2 µM and > 10 µM.
In turn, `CC(C)(C)NC(=O)NS(=O)(=O)c1cnccc1N[C@@H]1C[C@H]2CC[C@]1(C)C2(C)C` showed an Activity in assay [1] of 88%. Further, the EC50 came out at 0.09 µM in assay [2] and 1.7 µM in assay [4]. In assay [3], this compound displayed an IC50 of 0.66 µM.
For `CC(C)(C)NC(=O)NS(=O)(=O)c1cnccc1N[C@H]1C[C@H]2CC[C@@H]1C2` (racemic), the Activity in assay [1] came out at 91%. Further, the values for the EC50 in assay [2] and in assay [4] were 0.049 µM and 0.16 µM, respectively. Moreover, the half-maximal inhibitory concentration (IC50) in assay [3] turned out to be 0.23 µM.
As for `CC(C)(C)NC(=O)NS(=O)(=O)c1cnccc1N[C@@H]1C[C@H]2CC[C@@H]1C2` [listing 2 of 2 here], the figures for the EC50 in assay [2] and in assay [4] were 0.021 µM and 0.055 µM, respectively. Moreover, the IC50 in assay [3] amounted to 0.068 µM.
`CC(C)(C)NC(=O)NS(=O)(=O)c1cnccc1NN1CCCC1` returned an Activity in assay [1] of 5%. The EC50 in assay [2] and in assay [4] was > 10 µM in each case. Further, the IC50 in assay [3] is > 10 µM.
Turning to `O=S(=O)(Nc1nnc(C2CCC2)[nH]1)c1cnccc1N[C@@H]1C[C@H]2CC[C@@H]1C2` (racemic), the concentration giving a half-maximal response (EC50) in assay [2] is 0.17 µM; in assay [4], 1.2 µM. This compound showed an IC50 in assay [3] of 0.29 µM.
`CC(C)(C)NC(=O)NS(=O)(=O)c1cnccc1N[C@@H]1C[C@H]2CC[C@@H]1C2` (racemic) [listing 2 of 2 here] had an Activity in assay [1] of 101%.
Regarding `CC(C)NC(=O)NS(=O)(=O)c1cnccc1N[C@@H]1C[C@H]2CC[C@@H]1C2` (racemic), the Activity in assay [1] turned out to be 88%. Further, the figures for the EC50 in assay [2] and in assay [4] were 0.086 µM and 0.44 µM, respectively. This compound displayed an IC50 in assay [3] of 0.51 µM.
Taken in the same sequence, the figures for `CN(C(=O)NS(=O)(=O)c1cnccc1N[C@@H]1C[C@H]2CC[C@@H]1C2)C(C)(C)C` (racemic) were 96%, 0.18 µM, 0.64 µM and 0.65 µM.
In assay [1], `CC(C)(C)c1cc(NS(=O)(=O)c2cnccc2N[C@@H]2C[C@H]3CC[C@@H]2C3)[nH]n1` (racemic) yielded an Activity of 113%. Also, the values for the concentration giving a half-maximal response (EC50) in assay [2] and in assay [4] were 0.27 µM and 4 µM, respectively. Further, the IC50 in assay [3] was determined as 0.25 µM.
In the case of `O=S(=O)(Nc1nc(C2CCC2)n[nH]1)c1cnccc1NC1CC2CCC1C2` (single isomer, unassigned; faster eluting) [listing 2 of 2 here], the EC50 in assay [2] stood at 0.051 µM; in assay [4], 0.38 µM. For the same compound, in assay [3], the IC50 stood at 0.068 µM.
`O=S(=O)(Nc1nc(C2CCC2)n[nH]1)c1cnccc1NC1CC2CCC1C2` (single isomer, unassigned) [listing 2 of 2 here] yielded an Activity in assay [1] of 88%.
